Assay results collected from several papers.
Target: Beta-adrenergic receptor kinase 1 (GRK2, Homo sapiens, UniProt P25098)
One construct used (P25098 1-689): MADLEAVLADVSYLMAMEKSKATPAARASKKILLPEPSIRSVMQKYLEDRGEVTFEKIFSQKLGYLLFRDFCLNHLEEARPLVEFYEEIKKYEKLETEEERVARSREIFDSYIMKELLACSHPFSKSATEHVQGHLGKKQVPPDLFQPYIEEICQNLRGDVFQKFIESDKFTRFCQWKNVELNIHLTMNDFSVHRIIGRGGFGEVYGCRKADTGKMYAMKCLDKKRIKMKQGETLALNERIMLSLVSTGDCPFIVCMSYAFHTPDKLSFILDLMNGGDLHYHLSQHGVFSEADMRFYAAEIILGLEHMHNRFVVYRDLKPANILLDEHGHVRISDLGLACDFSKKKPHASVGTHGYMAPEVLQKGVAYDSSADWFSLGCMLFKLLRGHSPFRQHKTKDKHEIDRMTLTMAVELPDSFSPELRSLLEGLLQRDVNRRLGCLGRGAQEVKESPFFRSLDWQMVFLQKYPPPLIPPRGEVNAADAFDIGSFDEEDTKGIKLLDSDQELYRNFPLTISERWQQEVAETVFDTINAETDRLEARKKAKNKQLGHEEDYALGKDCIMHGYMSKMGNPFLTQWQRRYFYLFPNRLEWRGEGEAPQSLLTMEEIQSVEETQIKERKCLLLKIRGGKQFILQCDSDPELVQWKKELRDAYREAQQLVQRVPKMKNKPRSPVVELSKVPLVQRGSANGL

COc1cc(Cl)c(C(=O)N[C@@H](CN[C@H]2CC[C@@H](N)CC2)Cc2ccc(C#N)cc2)cc1-c1ccc(CN[C@H](C)c2ccc(C)cc2)o1
remaining activity (enzyme activity; inhibitor; 1 µM): 105%

N[C@H]1CCN(c2nccc(-c3cnn4ncccc34)n2)C1
remaining binding (binding; competition with immobilised ligand; 1 µM): 80%

N#CCCc1ccc2c(c1)-c1[nH]c3ccc([N+](=O)[O-])cc3c1CC(=O)N2
remaining signal (cell-free assay; 0.5 µM): 96.4%

CCc1ccccc1C(=O)Nc1n[nH]c2c(C)c(F)c(C3C(C#N)=C(C)N(C)C(C)=C3C#N)cc12
remaining binding (cell-free assay; competition with immobilised ligand; 1 µM): 100%

O=C(Nc1cnn(-c2csc(C(=O)NC3COC3)c2)c1)Nc1ccccc1Cl
remaining activity (enzyme activity; inhibitor; 5 µM): 96.1%

COc1cc2ncnc(Nc3ccc(Oc4ccccc4)c(C)c3C)c2cc1OC
inhibition (enzyme activity; inhibitor; 1 µM): -2%

Cc1ccc(C(=O)NCc2ccsc2)cc1C#Cc1cn(C(C)C)c2ncnc(N)c12
activity vs control (enzyme activity; inhibitor; 1 µM): 101%

CC(C)(C)c1nc2c(s1)c1nc(N)ncc1c1ccc(NS(=O)(=O)c3c(F)cccc3F)c(F)c12
remaining activity (enzyme activity; inhibitor; radiometric; 1 µM): 90%

O=C(Nc1cccnn1)N1CC(C/C=C/c2cncc(Oc3ccc(C(F)(F)F)cn3)n2)C1
remaining binding (cell-free assay; competition with immobilised ligand; 1 µM): 96%

O=C(Nc1cnn(-c2csc(C(=O)NC3COC3)c2)c1)Nc1c(F)cccc1Cl
remaining activity (enzyme activity; inhibitor; 5 µM): 106%

O=C(NCc1ncc(C(F)(F)F)cc1Cl)c1ccc2c(c1)C1(CCS(=O)(=O)CC1)[C@H](C1CC1)N2S(=O)(=O)c1ccc(F)cc1
remaining binding (cell-free assay; competition with immobilised ligand; 1 µM): 56%

O=C1NC(=O)c2cc(Nc3ccc(F)cc3)c(Nc3ccc(F)cc3)cc21
remaining signal (cell-free assay; 0.5 µM): 104%

O=C(NS(=O)(=O)c1ccc(NCC2CCOCC2)c([N+](=O)[O-])c1)c1ccc(N2CCN(Cc3ccc(C(F)(F)F)cc3-c3ccc(Cl)cc3)CC2)cc1Oc1cnc2[nH]ccc2c1
remaining binding (cell-free assay; competition with immobilised ligand; 1 µM): 91%

c1ccc(CNc2nc(N3CCOc4ccccc43)nc3c2CCCC3)cc1
inhibition (target engagement in cells; inhibitor; chemoproteomics; 20 mM): -6.7%

Cc1noc([C@H]2C[C@@H](c3ccc(C(F)(F)F)cc3)CN(C(=O)N3CCS(=O)(=O)C3)C2)n1
remaining binding (cell-free assay; competition with immobilised ligand; 1 µM): 83%

Nc1ncnc2occ(-c3ccc(NC(=O)Nc4cc(C(F)(F)F)ccc4F)cc3)c12
remaining signal (cell-free assay; inhibitor; 20 µM): 81%
